Experiments:
Cathepsin B [1] = target: T1, Cathepsin B (Homo sapiens, UniProt P07858); assay: Inhibition of human recombinant cathepsin B assessed as formation of fluorescent degradation product AMC using Z-Arg-Arg-AMC as substrate at 50 uM by fluorescence microplate assay
[2] = target: T2, Pro-cathepsin H (Homo sapiens) (UniProt P09668); assay: Inhibition of native cathepsin H isolated from human liver assessed as formation of fluorescent degradation product AMC using Arg-AMC as substrate at 50 uM by fluorescence microplate assay
T2 sequence (whole entry): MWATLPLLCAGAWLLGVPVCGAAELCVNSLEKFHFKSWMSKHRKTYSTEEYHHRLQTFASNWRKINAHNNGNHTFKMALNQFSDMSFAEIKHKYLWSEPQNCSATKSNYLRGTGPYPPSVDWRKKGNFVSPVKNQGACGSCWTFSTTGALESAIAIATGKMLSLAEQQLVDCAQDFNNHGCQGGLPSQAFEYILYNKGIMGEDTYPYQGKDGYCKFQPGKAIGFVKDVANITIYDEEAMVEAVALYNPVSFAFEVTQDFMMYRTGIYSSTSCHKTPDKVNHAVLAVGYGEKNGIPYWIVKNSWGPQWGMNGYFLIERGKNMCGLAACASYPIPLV

Cathepsin B [3] = target: T1, Cathepsin B; assay: Inhibition of human recombinant cathepsin B assessed as factor by which the product formation changes when the inhibitor binds to the enzyme-substrate complex using Z-Arg-Arg-AMC as substrate by fluorescence microplate assay
In short: (§1)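 Recombinant human catB (133 pM) preactivated 5 min at 37 °C in 100 mM phosphate pH 6.0, 0.1% PEG 8000, 5 mM DTT, 1.5 mM EDTA, 5% DMSO. Initial hydrolysis rates taken across Z-Arg-Arg-AMC (60, 180, 360 µM, as added) and inhibitor (0–70 µM, as added). AMC read ex 380/em 460 nm at 37 °C. Duplicates, two independent runs. β fitted for ES-complex binding.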

Cathepsin B [4] = target: T1, Cathepsin B; assay: Reversible inhibition of human recombinant cathepsin B assessed as formation of fluorescent degradation product AMC using Z-Arg-Arg-AMC as substrate by Michaelis-Menten method; in short: as §1
Cathepsin B [5] = target: T1, Cathepsin B; assay: Mixed-type inhibition of human recombinant cathepsin B assessed as formation of fluorescent degradation product AMC using Z-Arg-Arg-AMC as substrate by Michaelis-Menten method; in short: as §1
[6] = target: Procathepsin L (Homo sapiens) (UniProt P07711); assay: Inhibition of human recombinant cathepsin L expressed in Escherichia coli assessed as formation of fluorescent degradation product AMC using Z-Phe-Arg-AMC as substrate at 50 uM by fluorescence microplate assay
Chain of Procathepsin L (Homo sapiens) (P07711 114-333 limits assumed): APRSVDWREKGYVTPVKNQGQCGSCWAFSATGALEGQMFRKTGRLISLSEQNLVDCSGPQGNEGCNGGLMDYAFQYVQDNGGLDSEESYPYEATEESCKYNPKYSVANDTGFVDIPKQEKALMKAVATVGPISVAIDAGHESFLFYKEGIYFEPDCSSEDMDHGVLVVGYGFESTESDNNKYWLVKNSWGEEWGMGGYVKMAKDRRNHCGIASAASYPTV

Cathepsin B [7] = target: T1, Cathepsin B; assay: Partial mixed-type inhibition of human recombinant cathepsin B assessed as formation of fluorescent degradation product AMC using Z-Arg-Arg-AMC as substrate by Michaelis-Menten method; in short: as §1

Row | Structure (SMILES) | inhibition (Cathepsin B [1]) [%] | inhibition [2] [%] | fold change (FC) (Cathepsin B [3]) | Ki (Cathepsin B [4]) [µM] | Ki (Cathepsin B [5]) [µM] | inhibition [6] [%] | Ki (Cathepsin B [7]) [µM]
1 | COc1nc(N[C@H](CCC(=O)O)C(=O)O)nc(OC)n1 | -5.48 | 0.34 |  |  |  |  | 
2 | COC(=O)c1ccccc1Oc1nc(OC)nc(OC)n1 | -0.33 | -5.34 |  |  |  | -9.64 | 
3 | COc1ccc(CNc2nc(Cl)nc(Cl)n2)cc1 | 3.99 | 6.37 |  |  |  | 0.48 | 
4 | COc1ccc(CNc2nc(Cl)nc(N(C)CCO)n2)cc1 | 0.92 | 7.12 |  |  |  | 9.95 | 
5 | OCCc1ccccc1Nc1nc(Cl)nc(N2CCOCC2)n1 | -4.76 | -8.72 |  |  |  |  | 
6 | COc1nc(OC)nc(Sc2ccccc2C(=O)O)n1 | 2.35 |  |  |  |  | 15.8 | 
7 | O=c1nc(-c2cccc([N+](=O)[O-])c2)nc(S)[nH]1 | 4.71 | 7.97 |  |  |  | 7.7 | 
8 | O=c1nc(-c2ccccc2)nc(S)[nH]1 | -3.22 | 4.86 |  |  |  | -1.89 | 
9 | O=c1nc(SCc2ccccc2)nc(SCc2ccccc2[N+](=O)[O-])[nH]1 |  |  | 0.24 | 11.9 |  |  | 6
10 | COc1nc(OC)nc(Sc2ccccc2C(=O)N[C@@H](C)C(=O)OCc2ccccc2)n1 | 3.18 | 1.34 |  |  |  | -4.25 | 
11 | C[C@@H](NC(=O)c1ccccc1Nc1nc(Cl)nc(Cl)n1)C(=O)O | -1.7 |  |  |  |  | -5.15 | 
12 | COc1nc(Nc2ccccc2C(=O)O)nc(OC)n1 | 6.34 | 2.63 |  |  |  | -3.14 | 
13 | O=C(O)c1ccccc1Sc1nc(Cl)nc(Cl)n1 | 2.3 | -1.7 |  |  |  |  | 
14 | Cc1ccc(-c2nc(S)[nH]c(=O)n2)cc1 | 9.02 | 6.58 |  |  |  | 6.37 | 
15 | OCCc1ccccc1Nc1nc(Cl)nc(Cl)n1 | -3.38 |  |  |  |  |  | 
16 | COC(=O)c1ccccc1Nc1nc(Cl)nc(Cl)n1 | -0.92 | -4.23 |  |  |  | 8.76 | 
17 | CC(C)(C)c1ccccc1Nc1nc(Cl)nc(Cl)n1 | -7.27 | -4.16 |  |  |  | 4.36 | 
18 | COc1ccc(CCNc2nc(Cl)nc(Cl)n2)cc1OC | -9.7 | -2.17 |  |  |  | -0.33 | 
19 | CC(C)OC(=O)[C@H](C)NC(=O)c1ccc(Nc2nc(Cl)nc(Cl)n2)cc1 | 1.68 | 3.02 |  |  |  | -6.12 | 
20 | O=c1nc(SCc2ccccc2)nc(SCc2cccc([N+](=O)[O-])c2)[nH]1 |  | 3.92 | 0.15 | 11.3 |  | 81.2 | 3.3
21 | CN(CCO)c1nc(Cl)nc(Nc2ccccc2CCO)n1 | -3.56 | 0.61 |  |  |  | 11.6 | 
22 | Clc1nc(Cl)nc(Nc2ccccc2Br)n1 | -1.59 | 4.52 |  |  |  | 0.59 | 
23 | CCc1ccccc1Nc1nc(Cl)nc(Cl)n1 | -3.44 | -2.26 |  |  |  | -1.59 | 

The remaining lines, values ahead:

Row | inhibition (Cathepsin B [1]) [%] | inhibition [2] [%] | fold change (FC) (Cathepsin B [3]) | Ki (Cathepsin B [4]) [µM] | Ki (Cathepsin B [5]) [µM] | inhibition [6] [%] | Ki (Cathepsin B [7]) [µM] | Structure (SMILES)
24 |  | 10.6 | 0 | 23 | 8.95 | 9.96 |  | O=c1nc(SCc2ccccc2)nc(SCC2CCCC2)[nH]1
25 |  |  | 0.33 | 16.6 |  |  | 13.8 | O=c1nc(SCc2ccccc2)nc(SCc2ccc(F)cc2)[nH]1
26 |  | 4.94 | 0 | 208 | 51.6 | -5.28 |  | N#CCSc1nc(SCc2ccccc2)nc(=O)[nH]1
27 |  | 1.55 | 0.07 | 24.3 |  | 44.9 | 10.8 | N#Cc1ccc(CSc2nc(SCc3ccccc3)nc(=O)[nH]2)cc1
28 |  |  | 0.04 | 40.7 |  |  | 10.5 | N#Cc1ccccc1CSc1nc(SCc2ccccc2)nc(=O)[nH]1
29 |  |  | 0.28 | 5.4 |  |  | 4.5 | O=c1nc(SCc2ccccc2)nc(SCc2cccc(Cl)c2)[nH]1
30 |  | -1.81 | 0 | 70.6 | 14.8 | 9.33 |  | CCCCSc1nc(SCc2ccccc2)nc(=O)[nH]1
31 |  | -4.06 | 0 | 221 | 97.1 |  |  | CCSc1nc(SCc2ccccc2)nc(=O)[nH]1
32 |  | 10.2 | 0.12 | 11.9 |  | 76.2 | 3.3 | O=c1nc(SCc2ccccc2)nc(SCC2CCCCC2)[nH]1
33 |  | -4.82 | 0 |  |  | -8.66 |  | CCCSc1nc(SCc2ccccc2)nc(=O)[nH]1
34 |  |  | 0.42 | 13 |  |  | 21.9 | COc1cccc(CSc2nc(SCc3ccccc3)nc(=O)[nH]2)c1
35 |  |  | 0.02 | 46.7 |  |  | 9.1 | N#Cc1cccc(CSc2nc(SCc3ccccc3)nc(=O)[nH]2)c1
36 |  | 6.91 | 0.25 | 4.4 |  | 85.2 | 2.5 | O=c1nc(SCc2ccccc2)nc(SCc2ccc(Cl)cc2)[nH]1
37 |  |  | 0.23 | 7.2 |  |  | 3.6 | O=c1nc(SCc2ccccc2)nc(SCc2ccccc2Cl)[nH]1
38 |  | 1.57 | 0 | 34.1 | 10.1 | 37.4 |  | O=c1nc(SCc2ccccc2)nc(SCC2CCC2)[nH]1
39 |  | 4.18 | 0.22 | 10.2 |  | 7.68 | 7.4 | O=c1nc(SCc2ccccc2)nc(SCc2cccc(F)c2)[nH]1
40 | 79.6 | 1.06 | 0.22 | 15.6 |  | 61.3 | 4.4 | COc1ccccc1CSc1nc(SCc2ccccc2)nc(=O)[nH]1
41 |  |  | 0.2 | 11.1 |  |  | 10.3 | COc1ccc(CSc2nc(SCc3ccccc3)nc(=O)[nH]2)cc1
42 |  | 6.89 | 0 | 560 | 351 | -2.36 |  | O=C(O)CSc1nc(SCc2ccccc2)nc(=O)[nH]1
43 |  |  | 0.36 | 9.5 |  |  | 9 | O=c1nc(SCc2ccccc2)nc(SCc2ccccc2F)[nH]1
44 |  |  |  | 259 | 49.4 |  |  | CCCSc1nc(SCc2ccccc2)[nH]c(=O)n1
45 | 2.5 | 9.63 |  |  |  | 3.79 |  | O=c1nc(SCc2ccccc2)nc(S)[nH]1
46 |  |  | 0.17 | 10 |  |  | 4 | O=c1nc(SCc2ccccc2)nc(SCc2ccc([N+](=O)[O-])cc2)[nH]1
47 |  | 10 | 0 | 211 | 28.3 | 42 |  | O=c1nc(SCc2ccccc2)nc(SCC2CC2)[nH]1
48 |  |  | 0.07 | 23 |  |  | 9.7 | N#Cc1ccc(CSc2nc(SCc3ccccc3)nc(=O)[nH]2)c(F)c1
